Laboratory results from article PMC7667462 (Journal of medicinal chemistry, 2019).
“Also recorded” adds a separate entry of the source. Each block holds one molecule with its values, some of them ahead of it.

Key:
Clk (Cdc-like kinase) 2 = conditions: cited from earlier work
CK2α2β2 holoenzyme = CK2α2β2 holoenzyme (Homo sapiens, UniProt P68400); assay: CK2 radiometric kinase assay, holoenzyme versus CK2α; format: biochemical; conditions: CK2β-independent peptide substrate
Procedure, shortened: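 Radiometric CK2 assay comparing isolated human recombinant CK2α with the CK2α₂β₂ holoenzyme across increasing test compound concentrations, using a CK2β-independent peptide substrate. ATP was 100 μM unless stated otherwise.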

pim-1 = pim-1 (Homo sapiens, UniProt P11309); assay: kinase selectivity profiling, residual kinase activity; format: biochemical; conditions: read-out: % inhibition of pim-1
Procedure, shortened: (§1)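 The test compound was profiled against a panel of 44 human kinases, with ATP set to the Km of each kinase. Remaining activity was read as % inhibition of each kinase.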

CK2α [1] = molecular target: T1, CK2α (Homo sapiens, UniProt P68400); assay: as above; format: biochemical; conditions: compound at 50 μM
Procedure, shortened: as §1

EphA4 = EphA4 (Homo sapiens, UniProt P54764); assay: as above; format: biochemical; conditions: read-out: % inhibition of EphA4
Procedure, shortened: as §1

CK2α [2] = molecular target: T1, CK2α; assay: CK2 radiometric kinase assay; format: biochemical; conditions: compared with compound 2
CK2α^1–335 = molecular target: T2, CK2α^1–335 (Homo sapiens, UniProt P68400); assay: native mass spectrometry binding and competition; conditions: 10 μM CK2α; for binding stoichiometry to CK2α by native mass spectrometry: 100 μM IP6 or 10–40 μM 6, 5% DMSO
T2 sequence (P68400 1-335): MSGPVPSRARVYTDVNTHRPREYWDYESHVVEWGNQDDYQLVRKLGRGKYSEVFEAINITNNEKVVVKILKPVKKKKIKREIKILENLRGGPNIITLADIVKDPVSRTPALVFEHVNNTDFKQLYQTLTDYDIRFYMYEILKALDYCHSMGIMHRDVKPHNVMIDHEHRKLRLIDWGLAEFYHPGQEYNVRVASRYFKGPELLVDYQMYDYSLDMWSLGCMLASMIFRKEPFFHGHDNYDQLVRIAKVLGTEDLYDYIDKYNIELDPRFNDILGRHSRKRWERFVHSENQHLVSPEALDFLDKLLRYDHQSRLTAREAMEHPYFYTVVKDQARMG

water solubility = format: physicochemical; conditions: qualitative, relative to the other compounds of the series
CK2α [3] = molecular target: T1, CK2α; assay: NMR Saturation Transfer Difference; format: binding; conditions: compound 500 μM, CK2α 5 μM
ACVR1 (ALK2) = molecular target: T3, ACVR1 (ALK2) (Homo sapiens, UniProt Q04771); assay: kinase selectivity profiling, residual kinase activity; format: biochemical; conditions: read-out: % inhibition of ACVR1
T3 sequence (Q04771 21-509): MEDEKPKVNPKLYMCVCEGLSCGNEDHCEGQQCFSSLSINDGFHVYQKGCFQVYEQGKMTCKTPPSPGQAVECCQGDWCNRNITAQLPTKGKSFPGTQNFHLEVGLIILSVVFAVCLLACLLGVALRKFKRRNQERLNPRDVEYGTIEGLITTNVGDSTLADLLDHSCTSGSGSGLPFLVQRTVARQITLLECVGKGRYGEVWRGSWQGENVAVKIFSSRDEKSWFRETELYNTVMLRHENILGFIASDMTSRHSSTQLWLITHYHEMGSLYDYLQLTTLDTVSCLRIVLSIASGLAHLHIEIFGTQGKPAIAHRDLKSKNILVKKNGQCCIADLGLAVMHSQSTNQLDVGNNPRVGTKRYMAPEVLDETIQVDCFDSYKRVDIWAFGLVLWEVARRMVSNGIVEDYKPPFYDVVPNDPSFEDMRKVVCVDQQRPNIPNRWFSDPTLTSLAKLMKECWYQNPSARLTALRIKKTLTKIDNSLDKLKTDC
Procedure, shortened: as §1

Clk4 = Clk4 (Homo sapiens, UniProt Q9HAZ1); assay: as above; format: biochemical; conditions: read-out: % inhibition of Clk4
Procedure, shortened: as §1

MLCK (MLCK2) = molecular target: T4, MLCK (MLCK2) (Homo sapiens, UniProt Q32MK0); assay: as above; format: biochemical; conditions: read-out: % inhibition of MLCK
T4 sequence (Q32MK0 1-819): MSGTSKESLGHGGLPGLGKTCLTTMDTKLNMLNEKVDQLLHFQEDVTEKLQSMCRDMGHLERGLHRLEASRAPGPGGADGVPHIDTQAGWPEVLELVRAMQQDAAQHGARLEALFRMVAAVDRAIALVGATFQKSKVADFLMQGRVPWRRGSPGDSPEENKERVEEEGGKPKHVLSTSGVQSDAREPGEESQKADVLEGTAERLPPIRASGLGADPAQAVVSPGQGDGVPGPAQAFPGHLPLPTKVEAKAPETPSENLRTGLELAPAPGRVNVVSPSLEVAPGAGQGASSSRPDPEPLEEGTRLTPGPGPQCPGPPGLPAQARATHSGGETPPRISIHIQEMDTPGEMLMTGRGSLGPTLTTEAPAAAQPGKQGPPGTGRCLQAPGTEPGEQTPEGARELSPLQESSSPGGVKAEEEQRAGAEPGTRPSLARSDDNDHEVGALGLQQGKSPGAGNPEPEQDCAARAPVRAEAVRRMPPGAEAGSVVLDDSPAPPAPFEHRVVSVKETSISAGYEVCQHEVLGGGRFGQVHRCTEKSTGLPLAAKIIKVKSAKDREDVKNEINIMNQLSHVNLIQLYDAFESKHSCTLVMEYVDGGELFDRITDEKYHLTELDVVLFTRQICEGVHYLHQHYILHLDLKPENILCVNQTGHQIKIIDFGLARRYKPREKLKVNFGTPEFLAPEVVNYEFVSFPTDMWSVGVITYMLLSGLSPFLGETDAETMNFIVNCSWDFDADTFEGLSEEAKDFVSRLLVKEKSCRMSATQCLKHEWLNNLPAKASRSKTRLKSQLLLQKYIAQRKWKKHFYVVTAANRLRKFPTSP
Procedure, shortened: as §1

Clk2 = Clk2 (Homo sapiens, UniProt P49760); assay: as above; format: biochemical; conditions: read-out: % inhibition of Clk2
Procedure, shortened: as §1

Dyrk1A = Dyrk1A (Homo sapiens, UniProt Q13627); assay: as above; format: biochemical; conditions: read-out: % inhibition of Dyrk1A
Procedure, shortened: as §1

GSK3β = GSK3β (Homo sapiens, UniProt P49841); assay: as above; format: biochemical; conditions: read-out: % inhibition of GSK3β
Procedure, shortened: as §1

T1 sequence (P68400 whole entry): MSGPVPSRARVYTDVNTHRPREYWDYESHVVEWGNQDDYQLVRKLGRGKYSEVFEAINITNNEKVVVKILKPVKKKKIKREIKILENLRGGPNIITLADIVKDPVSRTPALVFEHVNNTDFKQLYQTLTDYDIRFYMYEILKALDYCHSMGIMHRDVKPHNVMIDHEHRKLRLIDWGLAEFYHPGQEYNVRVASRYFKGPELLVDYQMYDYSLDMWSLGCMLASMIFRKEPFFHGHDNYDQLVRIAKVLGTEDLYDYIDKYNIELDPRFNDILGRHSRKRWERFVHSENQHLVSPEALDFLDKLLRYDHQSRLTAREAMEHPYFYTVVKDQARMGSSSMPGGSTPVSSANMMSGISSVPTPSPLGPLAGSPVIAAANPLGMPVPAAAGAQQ
Sequence of EphA4 (P54764 20-986): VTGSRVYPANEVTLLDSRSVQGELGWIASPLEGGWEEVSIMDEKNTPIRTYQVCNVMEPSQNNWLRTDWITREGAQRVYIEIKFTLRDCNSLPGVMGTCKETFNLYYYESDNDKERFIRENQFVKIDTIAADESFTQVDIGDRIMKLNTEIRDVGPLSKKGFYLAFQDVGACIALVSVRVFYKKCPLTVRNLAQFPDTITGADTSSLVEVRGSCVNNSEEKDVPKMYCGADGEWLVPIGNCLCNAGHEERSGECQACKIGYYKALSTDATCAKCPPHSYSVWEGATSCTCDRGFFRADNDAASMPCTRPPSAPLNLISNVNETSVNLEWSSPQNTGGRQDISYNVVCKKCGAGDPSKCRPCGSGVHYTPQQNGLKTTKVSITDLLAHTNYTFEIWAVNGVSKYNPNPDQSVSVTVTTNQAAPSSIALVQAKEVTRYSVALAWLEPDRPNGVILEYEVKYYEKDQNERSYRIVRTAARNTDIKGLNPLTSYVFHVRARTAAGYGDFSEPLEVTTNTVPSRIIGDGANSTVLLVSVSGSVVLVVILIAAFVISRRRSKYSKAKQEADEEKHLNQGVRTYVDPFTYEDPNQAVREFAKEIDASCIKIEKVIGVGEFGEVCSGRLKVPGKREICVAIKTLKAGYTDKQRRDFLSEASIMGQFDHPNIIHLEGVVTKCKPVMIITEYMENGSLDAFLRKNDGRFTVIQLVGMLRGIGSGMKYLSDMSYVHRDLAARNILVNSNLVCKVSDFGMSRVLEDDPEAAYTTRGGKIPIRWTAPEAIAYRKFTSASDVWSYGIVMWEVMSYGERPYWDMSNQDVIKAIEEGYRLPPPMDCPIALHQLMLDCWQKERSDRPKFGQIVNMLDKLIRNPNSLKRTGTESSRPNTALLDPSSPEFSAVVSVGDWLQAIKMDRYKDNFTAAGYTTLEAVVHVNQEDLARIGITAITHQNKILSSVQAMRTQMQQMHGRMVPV
Sequence of GSK3β (P49841 whole entry): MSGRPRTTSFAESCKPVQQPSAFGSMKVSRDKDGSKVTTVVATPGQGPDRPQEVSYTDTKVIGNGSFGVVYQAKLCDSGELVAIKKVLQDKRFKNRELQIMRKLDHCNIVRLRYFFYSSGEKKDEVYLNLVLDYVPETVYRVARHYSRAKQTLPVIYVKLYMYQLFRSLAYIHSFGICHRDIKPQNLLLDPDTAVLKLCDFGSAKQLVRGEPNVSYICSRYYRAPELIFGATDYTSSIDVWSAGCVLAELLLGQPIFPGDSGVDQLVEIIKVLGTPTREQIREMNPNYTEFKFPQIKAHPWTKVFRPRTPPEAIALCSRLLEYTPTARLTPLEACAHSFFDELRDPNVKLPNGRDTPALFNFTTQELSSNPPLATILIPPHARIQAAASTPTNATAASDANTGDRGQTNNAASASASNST
Sequence of Clk2 (P49760 whole entry): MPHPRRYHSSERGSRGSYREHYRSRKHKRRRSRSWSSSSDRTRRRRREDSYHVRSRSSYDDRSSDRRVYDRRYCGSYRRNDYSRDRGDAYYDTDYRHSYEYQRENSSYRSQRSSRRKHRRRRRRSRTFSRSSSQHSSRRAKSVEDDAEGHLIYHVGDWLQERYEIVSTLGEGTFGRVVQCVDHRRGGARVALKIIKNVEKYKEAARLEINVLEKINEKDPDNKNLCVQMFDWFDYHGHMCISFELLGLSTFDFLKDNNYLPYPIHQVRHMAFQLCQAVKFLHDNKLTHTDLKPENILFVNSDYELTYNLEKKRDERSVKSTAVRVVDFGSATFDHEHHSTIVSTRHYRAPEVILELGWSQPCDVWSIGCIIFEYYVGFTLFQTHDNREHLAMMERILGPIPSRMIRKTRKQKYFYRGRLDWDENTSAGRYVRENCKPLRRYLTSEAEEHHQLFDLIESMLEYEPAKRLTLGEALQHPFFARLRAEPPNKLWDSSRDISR
Sequence of pim-1 (P11309 whole entry): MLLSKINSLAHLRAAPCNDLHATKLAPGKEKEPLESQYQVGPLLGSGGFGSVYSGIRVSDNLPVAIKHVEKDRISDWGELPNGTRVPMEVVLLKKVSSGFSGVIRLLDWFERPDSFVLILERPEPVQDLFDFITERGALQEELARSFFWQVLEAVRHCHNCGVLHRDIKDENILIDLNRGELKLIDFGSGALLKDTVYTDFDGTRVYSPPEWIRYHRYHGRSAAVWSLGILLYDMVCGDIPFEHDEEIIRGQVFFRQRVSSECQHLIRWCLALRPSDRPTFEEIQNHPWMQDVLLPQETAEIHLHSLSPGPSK
Sequence of CK2α2β2 holoenzyme (P68400 whole entry): as the sequence (P68400 whole entry) above
Sequence of CK2α2β2 holoenzyme (P67870 whole entry partner): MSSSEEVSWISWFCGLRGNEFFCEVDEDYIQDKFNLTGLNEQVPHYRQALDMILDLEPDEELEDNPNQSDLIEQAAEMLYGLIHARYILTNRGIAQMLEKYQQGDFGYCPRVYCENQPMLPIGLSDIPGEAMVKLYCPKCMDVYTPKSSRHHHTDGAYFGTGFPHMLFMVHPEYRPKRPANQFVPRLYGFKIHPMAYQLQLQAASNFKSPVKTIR
Sequence of Clk4 (Q9HAZ1 whole entry): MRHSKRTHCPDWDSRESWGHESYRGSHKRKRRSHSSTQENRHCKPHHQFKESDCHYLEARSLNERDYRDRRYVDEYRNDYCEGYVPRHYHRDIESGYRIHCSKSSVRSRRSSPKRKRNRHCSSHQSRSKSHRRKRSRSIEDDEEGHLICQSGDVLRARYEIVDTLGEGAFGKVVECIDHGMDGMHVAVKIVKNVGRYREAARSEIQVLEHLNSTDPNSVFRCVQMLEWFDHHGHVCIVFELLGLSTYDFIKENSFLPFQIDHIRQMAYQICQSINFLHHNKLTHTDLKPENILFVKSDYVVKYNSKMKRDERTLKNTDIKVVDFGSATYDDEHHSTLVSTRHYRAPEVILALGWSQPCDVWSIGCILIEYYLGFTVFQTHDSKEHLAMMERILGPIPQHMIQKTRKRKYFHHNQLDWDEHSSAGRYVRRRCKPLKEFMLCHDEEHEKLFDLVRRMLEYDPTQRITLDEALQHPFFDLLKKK

binding stoichiometry to CK2α by native mass spectrometry (CK2α^1–335): various stoichiometries
native MS competition with IP6 for binding to CK2α (CK2α^1–335; 10 μM compound, 100 μM IP6): competitive ligand of IP6
STD NMR competition with CX-4945 for binding to CK2α (CK2α [3]; CX-4945 100 μM): did not bind to the same site as CX-4945
SMILES: O=C(O)c1ccc(Nc2nc(-c3ccccc3)cs2)cc1 [Compound 6, 4-(4-Phenyl-thiazol-2-ylamino)-benzoic acid]
water solubility (water solubility): superior water solubility; also recorded: relatively good solubility in water
STD NMR competition with AMP-PNP for binding to CK2α (CK2α [3]; AMP-PNP 500 μM): AMP-PNP was not able to bind to CK2α in the presence of 2-aminothiazole 6

inhibition at 50 µM (ACVR1 (ALK2)): 66%
inhibition at 50 µM (Clk4): 61%
inhibition at 50 µM (MLCK (MLCK2)): 61%
inhibition at 50 µM (Clk2): ~30%
inhibition at 50 µM (Dyrk1A): ~30%
inhibition at 50 µM (EphA4): 73%
inhibition at 50 µM (GSK3β): 71%
SMILES: O=C(O)c1ccc(Nc2nc(-c3cccc(Br)c3)cs2)cc1 [Compound 7, 4-[4-(3-Bromo-phenyl)-thiazol-2-ylamino]-benzoic acid]

binding stoichiometry to CK2α by native mass spectrometry (CK2α^1–335): 1:1 and 1:2 stoichiometry
SMILES: O=P(O)(O)OC1C(OP(=O)(O)O)C(OP(=O)(O)O)C(OP(=O)(O)O)C(OP(=O)(O)O)C1OP(=O)(O)O (stereo not shown) [IP6, inositol hexakisphosphate, reference compound]

Second part, the molecule before the results:

SMILES: O=C(O)c1ccc2c(c1)nc(Nc1cccc(Cl)c1)c1ccncc12 [CX-4945, 5-(3-chlorophenylamino)benzo[c][2,6]naphthyridine-8-carboxylic acid]
IC50 (Clk (Cdc-like kinase) 2): 4 nM

SMILES: O=C(O)c1cccc(Nc2nc(-c3cccc([N+](=O)[O-])c3)cs2)c1 [Compound 1, 3-((4-(3-nitrophenyl)thiazol-2-yl)amino)benzoic acid]
inhibition of CK2α2β2 holoenzyme compared with CK2α (CK2α2β2 holoenzyme): inhibited to the same extent

SMILES: O=C(O)c1ccc(Nc2nc(-c3cccc([N+](=O)[O-])c3)cs2)cc1 [Compound 2, 4-((4-(3-nitrophenyl)thiazol-2-yl)amino)benzoic acid]
inhibition at 50 µM (pim-1): 54%
inhibition of CK2α (CK2α [1]): full inhibition
inhibition at 50 µM (EphA4): 55%

SMILES: O=[N+]([O-])c1cccc(-c2csc(Nc3ccccc3)n2)c1 [Compound 3, [4-(3-Nitro-phenyl)-thiazol-2-yl]-phenyl-amine]
CK2α inhibitory activity, in words (SAR) (CK2α [2]): significant loss of activity

SMILES: COC(=O)c1ccc(Nc2nc(-c3cccc([N+](=O)[O-])c3)cs2)cc1 [Compound 4, 4-[4-(3-Nitro-phenyl)-thiazol-2-ylamino]-benzoic acid methyl ester]
CK2α inhibitory activity, in words (SAR) (CK2α [2]): significant loss of activity

SMILES: O=C(O)c1ccc(Nc2nccs2)cc1 [Compound 5, 4-(Thiazol-2-ylamino)-benzoic acid]
CK2α inhibitory activity, in words (SAR) (CK2α [2]): complete lack of activity

SMILES: O=C(O)c1ccc(Nc2nc(-c3ccccn3)cs2)cc1 [Compound 9, 4-(4-Pyridin-2-yl-thiazol-2-ylamino)-benzoic acid]
water solubility (water solubility): superior water solubility; also recorded: relatively good solubility in water
